Key:
G22 cells [1] = test: 3D spheroid assay; format: cell-based, human; conditions: 5 μM, treated once
NIH3T3/v-Src fibroblasts = test: Trypan blue exclusion viable cell counting; format: cell-based, mouse; conditions: 1 and 2.5 μM
Procedure, shortened: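 Cells in culture treated once with increasing concentrations of test compound for 0–96 h. Harvested every 24 h, and viable cells counted by trypan blue exclusion under phase-contrast microscopy.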

Stat3:Stat3 = Stat3:Stat3 (Mus musculus, UniProt P42227); test: Cell-free EMSA, nuclear extracts pre-incubated with compound, hSIE probe; format: biochemical
Chain of Stat3:Stat3 (P42227 2-770 limits assumed): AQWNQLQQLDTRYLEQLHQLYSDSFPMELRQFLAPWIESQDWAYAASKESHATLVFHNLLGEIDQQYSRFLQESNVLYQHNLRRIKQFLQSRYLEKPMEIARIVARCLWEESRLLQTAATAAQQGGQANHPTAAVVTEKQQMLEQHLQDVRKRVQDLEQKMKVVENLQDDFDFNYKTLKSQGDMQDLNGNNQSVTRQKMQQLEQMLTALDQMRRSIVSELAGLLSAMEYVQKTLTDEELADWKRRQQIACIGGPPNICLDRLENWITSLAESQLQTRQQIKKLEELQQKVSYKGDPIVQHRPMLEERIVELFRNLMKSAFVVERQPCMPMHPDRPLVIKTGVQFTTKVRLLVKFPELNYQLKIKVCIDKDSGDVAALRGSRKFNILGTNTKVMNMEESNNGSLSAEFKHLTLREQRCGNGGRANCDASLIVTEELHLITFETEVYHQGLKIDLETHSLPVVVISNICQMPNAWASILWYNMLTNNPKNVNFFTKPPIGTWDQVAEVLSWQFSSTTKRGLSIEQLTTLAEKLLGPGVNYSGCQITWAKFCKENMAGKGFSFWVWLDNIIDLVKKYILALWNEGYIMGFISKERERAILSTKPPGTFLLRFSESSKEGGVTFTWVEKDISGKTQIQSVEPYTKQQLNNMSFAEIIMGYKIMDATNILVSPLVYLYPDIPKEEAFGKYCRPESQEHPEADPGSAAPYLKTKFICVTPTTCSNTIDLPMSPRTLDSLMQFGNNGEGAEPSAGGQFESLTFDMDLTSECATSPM

pS-Akt = test: Immunoblotting, U251MG glioma cells; format: cell-based, human; conditions: 5 μM
Procedure, shortened: (§1)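 U251MG cells given 5 μM test compound for 0–24 h. Whole-cell lysates of equal total protein immunoblotted for pErk1/2, Erk1/2, pS-Akt, Akt, pJAK2, JAK2, SOCS3 and PTP1B, with β-actin or GAPDH as loading reference.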

G22 cells [2] = test: Growth of glioma patient-derived xenograft cells in vitro; format: cell-based; conditions: Homo sapiens, read-out: inhibitory activity against growth of G22 cells
Stat5:Stat5 = test: Cell-free EMSA, EGF-stimulated NIH3T3/hEGFR nuclear extracts, MGFe probe; format: biochemical, mouse; conditions: 5 μM, 30 min pre-incubation
Procedure, shortened: (§2)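 Nuclear extracts from EGF-stimulated NIH3T3/hEGFR fibroblasts, containing active Stat1, Stat3 and Stat5, preincubated with 5 μM test compound for 30 min at room temperature. Then incubated 30 min with 32P-labelled probe before EMSA: hSIE (Stat1/Stat3 binding) or MGFe (bovine β-casein element; Stat1/Stat5 binding). STAT:DNA bands quantified as percent of control.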

G12 cells = test: Growth of glioma patient-derived xenograft cells in vitro; format: cell-based; conditions: Homo sapiens, read-out: inhibitory activity against G12 cell growth
Stat1:Stat1 = biological target: T1, Stat1:Stat1 (Mus musculus, UniProt P42225); test: Cell-free EMSA, EGF-stimulated NIH3T3/hEGFR nuclear extracts; format: biochemical; conditions: 5 μM, 30 min pre-incubation
T1 sequence (P42225 2-749 limits assumed): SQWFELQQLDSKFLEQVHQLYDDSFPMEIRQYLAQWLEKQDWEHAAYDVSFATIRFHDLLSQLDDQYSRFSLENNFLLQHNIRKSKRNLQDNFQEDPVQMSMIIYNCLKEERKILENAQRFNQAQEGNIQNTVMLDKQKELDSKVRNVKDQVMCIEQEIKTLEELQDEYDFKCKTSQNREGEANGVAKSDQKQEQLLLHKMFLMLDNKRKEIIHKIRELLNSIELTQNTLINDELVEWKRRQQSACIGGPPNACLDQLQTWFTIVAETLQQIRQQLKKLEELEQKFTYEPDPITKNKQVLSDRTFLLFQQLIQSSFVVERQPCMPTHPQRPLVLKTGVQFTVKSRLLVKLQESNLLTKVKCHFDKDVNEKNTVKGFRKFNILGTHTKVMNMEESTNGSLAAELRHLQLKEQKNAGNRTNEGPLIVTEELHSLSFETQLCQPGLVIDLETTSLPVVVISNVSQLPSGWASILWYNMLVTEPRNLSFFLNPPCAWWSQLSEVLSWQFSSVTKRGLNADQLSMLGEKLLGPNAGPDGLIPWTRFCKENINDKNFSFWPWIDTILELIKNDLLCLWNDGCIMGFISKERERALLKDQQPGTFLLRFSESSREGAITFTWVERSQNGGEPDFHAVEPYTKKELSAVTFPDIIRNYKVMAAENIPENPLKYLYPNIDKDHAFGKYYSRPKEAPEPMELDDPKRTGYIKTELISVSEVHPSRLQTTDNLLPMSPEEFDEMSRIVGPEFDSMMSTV
Procedure, shortened: as §2

MDA-MB-231 cells = test: CyQuant cell proliferation assay; format: cell-based, human; conditions: Homo sapiens, MDA-MB-231, 72 h, read-out: IC50 cell proliferation MDA-MB-231
Procedure, shortened: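 CyQuant DNA-dye proliferation assay on cultured cells after 72 h exposure to test compound. Viability expressed relative to DMSO-treated control cells.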

NIH3T3 cells = test: Colony survival assay; format: cell-based, mouse; conditions: 2.5 μM or less
Procedure, shortened: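 Cells seeded as single cells at 250 per well and treated once the next day with test compound (0–5 μM) for 72 h. Grown until large colonies were visible: 1 week for NIH3T3, 2 weeks for U251MG. Colonies stained with crystal violet for 4 h and counted.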

[3] = test system: suppressors of cytokine signaling (SOCS)3; test: Immunoblotting, U251MG glioma cells; format: cell-based, human; conditions: 5 μM
Procedure, shortened: as §1

C/C=C(\C)C(=O)OCC1=C2/C(=C\[C@@]3(C)CC[C@](O)(O3)[C@H](C)C[C@@H]2O)OC1=O [Compound 22]
3D spheroid growth (G22 cells [1]): decreased 3D spheroid growth | growth of NIH3T3/v-Src over normal NIH3T3 fibroblasts (NIH3T3/v-Src fibroblasts): preferential inhibition of growth | Stat3:Stat3/DNA-binding activity (complexation), cell-free EMSA (Stat3:Stat3; 5 μM, 30 min pre-incubation, NIH3T3/v-Src nuclear extracts): diminished | Stat3:Stat3/DNA complexation in the presence of Cys (Stat3:Stat3; in the presence of 50 μM Cys): strongly inhibited | effect on pS-Akt levels (pS-Akt): no effects | inhibition at 5 µM (G22 cells [2]): 45 to 60% | effect on Stat5:Stat5 activity, cell-free EMSA (Stat5:Stat5): weak effects | inhibition at 5 µM (G12 cells): 25 to 35% | effect on Stat1:Stat1 activity, cell-free EMSA (Stat1:Stat1): weak effects | IC50 (MDA-MB-231 cells): 5.2 to 9.1 µM | effects on NIH3T3 colony numbers (NIH3T3 cells): moderate or none | effect on SOCS3 levels [3]: no effects
